# Columns and labels:
# Details in all cases: in vivo
# Rattus norvegicus [1] = test: Distribution (percent dose/g of tissue) of radioactivity 24 hr after intravenous administration of [125I]-labeled compound in rat ovary; type: ADME, organism-based, Female gonad
# Outline: (§1)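 Radioiodinated ester given IV to adult female Sprague–Dawley rats (200–300 g), 5–50 μCi per animal, 3–5 rats per compound. Rats killed by exsanguination under ether at 24 h. Organs blotted, large ones minced, weighed samples gamma-counted in well scintillation counter (84% efficiency). Value is % administered dose per g tissue, background-corrected; mean with SEM.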
# Rattus norvegicus [2] = test: Distribution (percent dose/g of tissue) of radioactivity 24 hr after intravenous administration of [125I]-labeled compound in rat lung; type: ADME, organism-based; outline: as §1
# Rattus norvegicus [3] = test: Distribution (percent dose/g of tissue) of radioactivity 24 hr after intravenous administration of [125I]-labeled compound to rat thyroid; type: ADME, organism-based, Thyroid gland; outline: as §1
# Rattus norvegicus [4] = test: Distribution (percent dose/g of tissue) of radioactivity 24 hr after intravenous administration of [125I]-labeled compound in rat blood; type: ADME, organism-based; outline: as §1
# Rattus norvegicus [5] = test: Distribution (percent dose/g of tissue) of radioactivity 24 hr after intravenous administration of [125I]-labeled compound in rat liver; type: ADME, organism-based; outline: as §1
# Rattus norvegicus [6] = test: Distribution (percent dose/g of tissue) of radioactivity 24 hr after intravenous administration of [125I]-labeled compound to rat spleen; type: ADME, organism-based; outline: as §1
# Rattus norvegicus [7] = test: Distribution (percent dose/g of tissue) of radioactivity 24 hr after intravenous administration of [125I]-labeled compound in rat adrenal cortex; type: ADME, organism-based; outline: as §1
# Rattus norvegicus [8] = test: Distribution (percent dose/g of tissue) of radioactivity 24 hr after intravenous administration of [125I]-labeled compound in rat plasma; type: ADME, organism-based; outline: as §1
# Rattus norvegicus [9] = test: Distribution (percent dose/g of tissue) of radioactivity 24 hr after intravenous administration of [125I]-labeled compound in rat heart; type: ADME, organism-based; outline: as §1
# Rattus norvegicus [10] = test: Distribution (percent dose/g of tissue) of radioactivity 24 hr after intravenous administration of [125I]-labeled compound in rat spleen; type: ADME, organism-based; outline: as §1
# Rattus norvegicus [11] = test: Distribution (percent dose/g of tissue) of radioactivity 24 hr after intravenous administration of [125I]-labeled compound in rat thyroid; type: ADME, organism-based, Thyroid gland; outline: as §1
# Rattus norvegicus [12] = test: Distribution (percent dose/g of tissue) of radioactivity 24 hr after intravenous administration of [125I]-labeled compound to rat blood; type: ADME, organism-based; outline: as §1
SMILES,Activity (Rattus norvegicus [1]),Activity (Rattus norvegicus [2]),Activity (Rattus norvegicus [3]),Activity (Rattus norvegicus [4]),Activity (Rattus norvegicus [5]),Activity (Rattus norvegicus [6]),Activity (Rattus norvegicus [7]),Activity (Rattus norvegicus [8]),Activity (Rattus norvegicus [9]),Activity (Rattus norvegicus [10]),Activity (Rattus norvegicus [11]),Activity (Rattus norvegicus [12])
CC(C)CCCC(C)C1CCC2C3CC=C4CC(OC(=O)c5ccccc5I)CCC4(C)C3CCC12C (centres undefined),13.68 % dose (g of tissue)-1,0.94 % dose (g of tissue)-1,,0.44 % dose (g of tissue)-1,5.18 % dose (g of tissue)-1,,14.67 % dose (g of tissue)-1,0.8 % dose (g of tissue)-1,0.21 % dose (g of tissue)-1,1.89 % dose (g of tissue)-1,1.96 % dose (g of tissue)-1,
CC(C)CCCC(C)C1CCC2C3CC=C4CC(OC(=O)CCc5ccc(I)cc5)CCC4(C)C3CCC12C (centres undefined),1.35 % dose (g of tissue)-1,0.5 % dose (g of tissue)-1,,0.13 % dose (g of tissue)-1,0.42 % dose (g of tissue)-1,,3.56 % dose (g of tissue)-1,0.16 % dose (g of tissue)-1,0.08 % dose (g of tissue)-1,0.51 % dose (g of tissue)-1,67.52 % dose (g of tissue)-1,
CC(C)CCCC(C)C1CCC2C3CC=C4CC(OC(=O)Cc5ccccc5I)CCC4(C)C3CCC12C (centres undefined),5.97 % dose (g of tissue)-1,0.43 % dose (g of tissue)-1,,0.21 % dose (g of tissue)-1,3.99 % dose (g of tissue)-1,,9.19 % dose (g of tissue)-1,0.29 % dose (g of tissue)-1,0.15 % dose (g of tissue)-1,1.31 % dose (g of tissue)-1,46.31 % dose (g of tissue)-1,
CC(C)CCCC(C)C1CCC2C3CC=C4CC(OC(=O)c5ccc(I)cc5)CCC4(C)C3CCC12C (centres undefined),6.21 % dose (g of tissue)-1,0.94 % dose (g of tissue)-1,,,3.28 % dose (g of tissue)-1,,3.86 % dose (g of tissue)-1,0.36 % dose (g of tissue)-1,0.11 % dose (g of tissue)-1,1.49 % dose (g of tissue)-1,6.92 % dose (g of tissue)-1,0.2 % dose (g of tissue)-1
CC(C)CCCC(C)C1CCC2C3CC=C4CC(OC(=O)Cc5ccc(I)cc5)CCC4(C)C3CCC12C (centres undefined),2.32 % dose (g of tissue)-1,0.65 % dose (g of tissue)-1,,1.02 % dose (g of tissue)-1,1.25 % dose (g of tissue)-1,,3.29 % dose (g of tissue)-1,1.88 % dose (g of tissue)-1,0.33 % dose (g of tissue)-1,0.5 % dose (g of tissue)-1,27.09 % dose (g of tissue)-1,
CC(C)CCCC(C)C1CCC2C3CC=C4CC(OC(=O)Cc5cccc(I)c5)CCC4(C)C3CCC12C (centres undefined),5.05 % dose (g of tissue)-1,0.27 % dose (g of tissue)-1,,0.14 % dose (g of tissue)-1,2.11 % dose (g of tissue)-1,,3.4 % dose (g of tissue)-1,0.24 % dose (g of tissue)-1,0.11 % dose (g of tissue)-1,0.77 % dose (g of tissue)-1,32.62 % dose (g of tissue)-1,
CC(C)CCCC(C)C1CCC2C3CC=C4CC(OC(=O)CCCc5ccc(I)cc5)CCC4(C)C3CCC12C (centres undefined),3.23 % dose (g of tissue)-1,0.4 % dose (g of tissue)-1,,0.87 % dose (g of tissue)-1,0.36 % dose (g of tissue)-1,,1.94 % dose (g of tissue)-1,1.51 % dose (g of tissue)-1,0.25 % dose (g of tissue)-1,0.16 % dose (g of tissue)-1,30.09 % dose (g of tissue)-1,

# Other lines, results leading:
Activity (Rattus norvegicus [1]),Activity (Rattus norvegicus [2]),Activity (Rattus norvegicus [3]),Activity (Rattus norvegicus [4]),Activity (Rattus norvegicus [5]),Activity (Rattus norvegicus [6]),Activity (Rattus norvegicus [7]),Activity (Rattus norvegicus [8]),Activity (Rattus norvegicus [9]),Activity (Rattus norvegicus [10]),Activity (Rattus norvegicus [11]),Activity (Rattus norvegicus [12]),SMILES
16.19 % dose (g of tissue)-1,0.7 % dose (g of tissue)-1,2.63 % dose (g of tissue)-1,0.57 % dose (g of tissue)-1,5.11 % dose (g of tissue)-1,1.68 % dose (g of tissue)-1,9.03 % dose (g of tissue)-1,1.02 % dose (g of tissue)-1,,,,,CC(C)CCCC(C)C1CCC2C3CC=C4CC(OC(=O)c5cc(I)cc(I)c5I)CCC4(C)C3CCC12C (centres undefined)
12.53 % dose (g of tissue)-1,0.97 % dose (g of tissue)-1,6.06 % dose (g of tissue)-1,0.54 % dose (g of tissue)-1,4.8 % dose (g of tissue)-1,2.98 % dose (g of tissue)-1,7.48 % dose (g of tissue)-1,1.01 % dose (g of tissue)-1,0.2 % dose (g of tissue)-1,,,,CC(C)CCCC(C)C1CCC2C3CC=C4CC(OC(=O)c5cc(I)c(I)c(I)c5)CCC4(C)C3CCC12C (centres undefined)
15.7 % dose (g of tissue)-1,0.46 % dose (g of tissue)-1,,,5.03 % dose (g of tissue)-1,,12.76 % dose (g of tissue)-1,0.55 % dose (g of tissue)-1,0.16 % dose (g of tissue)-1,1.86 % dose (g of tissue)-1,7.3 % dose (g of tissue)-1,0.3 % dose (g of tissue)-1,CC(C)CCCC(C)C1CCC2C3CC=C4CC(OC(=O)c5cccc(I)c5)CCC4(C)C3CCC12C (centres undefined)

# Reference: ChEMBL document CHEMBL1122065, “Potential organ- or tumor-imaging agents. 22. Acyl-labeled cholesterol esters” (J Med Chem, 1982)
